PubChem BioAssay AID2648 (Johns Hopkins Ion Channel Center, 2010)
Among all 310,000 compounds or so, about 1,100 (0.35%) were called active. The sample holds actives, similar compounds and a random draw of the others, so the mix is not that of the screen.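 How the source made its calls: active means fluorescence ratio B-score, a plate-corrected score, at least three library SD, with initial intensity B-score within 5 SD; inactive means the rest.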

Each compound was assayed against Potassium voltage-gated channel subfamily KQT member 1 (Homo sapiens) (UniProt P51787) (assay: potentiators or activators of KCNQ1 channel, primary screen, cell-based, thallium flux, high-throughput (AID 2648)). Conditions: CHO-K1 KCNQ1, thallium flux FluxOR fluorescence, at 10 µM; hits give high values.
Sequence of Potassium voltage-gated channel subfamily KQT member 1 (Homo sapiens) (P51787 whole entry, looked up): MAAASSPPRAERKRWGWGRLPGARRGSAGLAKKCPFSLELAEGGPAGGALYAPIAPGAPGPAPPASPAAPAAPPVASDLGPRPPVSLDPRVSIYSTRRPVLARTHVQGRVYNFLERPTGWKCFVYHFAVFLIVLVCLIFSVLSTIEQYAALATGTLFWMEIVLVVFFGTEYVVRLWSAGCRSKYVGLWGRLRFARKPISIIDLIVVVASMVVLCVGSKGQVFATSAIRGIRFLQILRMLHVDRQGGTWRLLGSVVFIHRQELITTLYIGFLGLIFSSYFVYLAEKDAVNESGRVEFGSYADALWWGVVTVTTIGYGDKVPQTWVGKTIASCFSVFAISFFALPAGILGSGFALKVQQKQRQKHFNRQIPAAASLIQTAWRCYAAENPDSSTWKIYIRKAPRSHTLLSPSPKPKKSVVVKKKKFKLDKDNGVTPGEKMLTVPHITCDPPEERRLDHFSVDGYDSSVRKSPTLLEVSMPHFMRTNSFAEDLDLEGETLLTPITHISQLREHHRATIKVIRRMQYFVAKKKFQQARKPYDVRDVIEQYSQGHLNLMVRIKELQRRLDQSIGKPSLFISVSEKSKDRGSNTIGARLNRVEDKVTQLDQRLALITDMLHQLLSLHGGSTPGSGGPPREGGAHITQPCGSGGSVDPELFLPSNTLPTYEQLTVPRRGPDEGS
Summary of the method: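 Doses: Single concentration per compound, DMSO matched to controls | Test system: KCNQ1-transfected CHO-K1 cells | Timing: 90 min dye loading and 20 min compound exposure, both at room temperature | Measured by: Kinetic FluxOR thallium fluorescence, 10-s 1-Hz baseline, 110-s post-stimulus read | Medium: Assay buffer with matched DMSO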

B-score, inactive:
Cc1ccc(C(=O)NC(=S)Nc2ccccc2C)cc1
CC(C)COC(=O)C1C2C=CC3(CN(C(C)c4ccc(Br)cc4)C(=O)C13)O2 (stereo not drawn)
Cc1cccc(C(=O)NCCCN(C)CCCNC(=O)c2cccc(C)c2)c1
CC(=O)C12CC(C)=C(C)CC1CC1C3CCC4=CC(=O)CCC4(C)C3CCC12C (stereo not drawn)
CN(CC(=O)Nc1ccccc1C(F)(F)F)C(=O)Cc1ccccc1F
O=C(NC1=NCCS1)[C@H](Cc1ccccc1)N1C(=O)c2ccccc2C1=O
O=C(Nc1ccc(CN2CCOCC2)cc1)c1cc(Cl)ccc1Cl
Cc1ccc(-n2c(C)cc(/C=N\NC(=O)CC(=O)NC(C)C)c2C)cc1
OC(CNCc1ccc(Cl)c(Cl)c1)c1ccccc1 (stereo not drawn)
CCn1c(O)c(N=NC(=O)c2cccc(S(=O)(=O)N3CCCCC3)c2)c2ccccc21
Nc1ncnc(Nc2cccc(Cl)c2Cl)n1
Cc1nnc(Nc2ccccc2F)s1
CC(C)(C)C1CCc2c(sc3nc(SCC(N)=O)nc(N)c23)C1 (stereo not drawn)
CC(C)(C)c1ccc(Cn2nnc3c(=O)[nH]c(C4CCCN(C(=O)c5ccco5)C4)nc32)cc1 (stereo not drawn)
COc1cccc(NC(=S)NCc2ccccn2)c1
COP1(=O)C[C@@H](O)[C@@H](O)[C@@H](COCc2ccccc2)O1 (stereo partly drawn)
O=C(CSc1nccc(=O)[nH]1)Nc1ccc(N2CCOCC2)c(Cl)c1
C=CCn1c(Cn2nnc3ccccc32)nnc1SCC(=O)N/N=C/c1cc(Br)cc(OC)c1O
Cc1c(C(=O)NC(C)C2CC3CCC2C3)cccc1[N+](=O)[O-] (stereo not drawn)
N#Cc1nc(N)nc(N(c2ccccc2)c2ccccc2)n1
Cc1cc(C)c(C#N)c(SCC(=O)NN2CC(=O)N(c3ccccc3F)CC2=O)n1
O=c1c(-c2cccc(Cl)c2)c[nH]n1-c1ccccc1
Cc1ccc(S(=O)(=O)N(CC(=O)NCCSC2CCCCC2)c2ccccc2F)cc1
O=C1NC(c2cccc(Cl)c2)Nc2ccccc21 (stereo not drawn)
Cc1ccc(S(=O)(=O)N(C)C)cc1NC(=O)COC(=O)/C=C/c1cccs1
O=C(Nc1cccc(Cl)c1)Nc1nnc(-c2ccccc2)o1

B-score, active:
c1ccc2c(c1)OCC(CNc1ncnc3nc[nH]c13)O2 (stereo not drawn) 8
CC(Oc1ccc2ccccc2c1)C(=O)NNC(=S)NC(=O)c1ccco1 (stereo not drawn) 38
Cc1ccc(O)c(NC(=S)NC(=O)COc2ccc(Br)cc2)c1 8
COc1ccc(C(=O)NNC(=S)NC(=O)c2ccccc2)cc1 10
O=C(NC(=S)NC1CCCCC1)c1ccc(Cl)cc1 9
Oc1c(Cl)cc(Cl)c(Cl)c1Cc1c(O)c(Cl)cc(Cl)c1Cl 87
Fc1cc(F)c2nc(Nc3nc4c(F)cccc4s3)sc2c1 37
